Activity calls are given as the source filed them. No cut-off for these calls is given here.
Legend:
MCF7 [1] = test: Induction of apoptosis in human MCF7 cells at 10 to 20 uM after 12 hrs by Annexin V-FITC/propidium iodide staining based confocal laser microscopic method relative to control; type: functional
Outline: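 MCF7 cells exposed 12 h, with or without NAC (10 mM) 30 min pretreatment. Phosphatidylserine detected with annexin V-FITC, nuclei counterstained with PI, confocal imaging; annexin V-positive cells counted from ~100 cells (average ± SEM).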

[2] = target: T1, DNA topoisomerase 1 (Homo sapiens) (UniProt P11387); test: Inhibition of recombinant human topoisomerase1-[32P]-labeled 25-mer duplex oligonucleotide cleavage complex formation at 10 to 50 uM after 30 mins using topoisomerase1 expressed in baculovirus infected sf9 cells by […]
T1 sequence (whole entry): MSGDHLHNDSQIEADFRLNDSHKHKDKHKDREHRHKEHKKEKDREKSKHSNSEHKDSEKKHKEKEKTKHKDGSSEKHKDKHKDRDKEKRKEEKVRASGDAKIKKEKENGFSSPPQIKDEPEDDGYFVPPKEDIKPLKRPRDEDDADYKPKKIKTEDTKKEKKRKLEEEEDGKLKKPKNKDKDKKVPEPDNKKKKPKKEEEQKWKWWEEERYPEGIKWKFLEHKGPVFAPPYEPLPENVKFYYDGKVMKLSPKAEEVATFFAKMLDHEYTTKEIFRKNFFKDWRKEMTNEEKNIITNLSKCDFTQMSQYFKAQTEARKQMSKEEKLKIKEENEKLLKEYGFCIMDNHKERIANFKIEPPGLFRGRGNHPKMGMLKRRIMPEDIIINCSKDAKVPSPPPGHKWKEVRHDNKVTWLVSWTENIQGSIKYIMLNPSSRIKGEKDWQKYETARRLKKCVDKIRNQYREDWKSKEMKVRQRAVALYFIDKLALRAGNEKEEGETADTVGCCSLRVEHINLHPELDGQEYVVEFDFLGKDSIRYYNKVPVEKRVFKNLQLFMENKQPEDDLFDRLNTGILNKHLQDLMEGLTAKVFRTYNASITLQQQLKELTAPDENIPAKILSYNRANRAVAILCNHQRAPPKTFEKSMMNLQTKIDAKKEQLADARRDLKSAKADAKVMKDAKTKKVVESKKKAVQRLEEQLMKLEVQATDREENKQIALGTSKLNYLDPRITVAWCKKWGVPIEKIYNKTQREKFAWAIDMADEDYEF

[3] = target: T1, DNA topoisomerase 1 (Homo sapiens); test: Inhibition of recombinant human topoisomerase-1 expressed in baculovirus infected sf9 cells at 1 uM using supercoiled pBS SK(+) DNA as substrate after 15 mins by ethidium bromide staining based agarose gel electrophoresis method relative to control
Outline: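 Relaxation assay: 90 fmol supercoiled pBS (SK+) DNA with 30 fmol recombinant Top1 (Sf-9/baculovirus). Compound either preincubated with Top1 for 5 min before DNA addition, or added simultaneously with DNA; then 37 °C for 15 min. Vehicle 2% DMSO. Read on 1% agarose gel. EC50 from mean ± SD of three experiments.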

[4] = target: T1, DNA topoisomerase 1 (Homo sapiens); test: Inhibition of CPT-induced recombinant human EGFP-tagged topoisomerase-1- DNA cleavage complex formation assessed as restoration of Top1 mobility at 20 uM after 10 mins by FRAP assay; set-up: scale not given: the % may be the effect or the level left
Outline: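 FRAP in living MCF7 cells transiently expressing EGFP-human Top1, 37 °C chamber. Treatment was CPT 5 μM or compound 20 μM for 10 min, or CPT for 10 min then compound for 10 min. A subnuclear spot was bleached for 30 ms at 488 nm; curves normalized to the prebleach signal.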

DNA topoisomerase 1 = target: T2, DNA topoisomerase 1 (Homo sapiens, UniProt P11387); test: Binding affinity to recombinant human topoisomerase-1 expressed in baculovirus infected sf9 cells by spectrofluorimetric method
T2 sequence (P11387 whole entry): T1 sequence (whole entry)
Outline: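 Purified Top1 (200 nM) incubated with compound at 0–11 μM, 25 °C, 10 min. Tryptophan emission read at 350 nm (ex 295 nm). Fraction bound B = (F0 – F)/Fmax, with Fmax taken from a double-reciprocal 1/(F0 – F) vs 1/[X] plot; KD derived from this. Mean ± SD, n=3.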

Bacteria = test: Induction of relaxed pBluescript SK(+) DNA intercalation (unknown origin) assessed as negative supercoiling at 50 to 300 uM after 15 mins by agarose gel electrophoresis method
Outline: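 Top1 unwinding assay: relaxed DNA made by reacting excess Top1 with supercoiled pBS (SK+) plasmid (50 fmol), then incubated with compound at 50, 100 or 300 μM; m-AMSA and etoposide as reference intercalator/non-intercalator. Topoisomers resolved on agarose gel.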

MCF7 [5] = test: Induction of DNA strand breaks in human MCF7 cells at 10 to 20 uM after 12 hrs by alkaline comet assay relative to control; type: functional
Outline: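 MCF7 cells exposed 12 h; some pretreated with NAC (10 mM) for 30 min first. Alkaline comet assay; mean comet tail scored over 20–25 cells (average ± SEM).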

HEK293 = test: Cytotoxicity against HEK293 cells assessed as reduction in cell viability by MTT assay; type: cell-based; details: Homo sapiens
Outline: (§1)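 Survival of each cell line measured across a range of compound concentrations. Percent inhibition of viability at each concentration calculated against untreated control and IC50 estimated. MEFs were TDP1+/+ and TDP1–/– primary cells. Mean ± SD of at least three experiments in duplicate.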

HCT-116 = test: Cytotoxicity against human HCT116 cells assessed as reduction in cell viability by MTT assay; type: functional, cell-based; outline: as §1
MCF7 [6] = test: Induction of DNA strand breaks in human MCF7 cells at 20 uM after 12 hrs in presence of ROS inhibitor NAC by alkaline comet assay relative to control; type: functional, cell-based
Outline: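 MCF7 cells treated 12 h, with or without 30 min pretreatment with NAC (10 mM). Strand breaks measured by alkaline comet assay; mean comet tail calculated for 20–25 cells (average ± SEM).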

[7] = target: T1, DNA topoisomerase 1 (Homo sapiens); test: Induction of proteasome-mediated topoisomerase-1 degradation in human MCF7 cells at 10 uM up to 12 hrs in presence of proteasome inhibitor MG132 by Western blot method; type: cell-based
Outline: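 Whole-cell extracts of MCF7 cells treated with 10 μM for the indicated times, or preincubated with MG132 (100 nM) for 4 h before 12 h compound exposure. Top1 detected by Western blot with mouse monoclonal anti-Top1 (C21).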

[8] = target: T1, DNA topoisomerase 1 (Homo sapiens); test: Inhibition of CPT-induced recombinant human topoisomerase1-[…] cleavage complex at 10 to 50 uM after 30 mins using topoisomerase1 expressed in baculovirus infected sf9 cells by […]

CN(C)c1ccc(-c2c3nc(c(-c4ccc(N(C)C)cc4)c4ccc([nH]4)c(-c4ccc(C(=O)O)cc4)c4nc(c(-c5ccc(C(=O)O)cc5)c5ccc2[nH]5)C=C4)C=C3)cc1
fold change (FC) (MCF7 [1]): 7 | inhibition [2]: Active | inhibition [3]: 35 to 40% | Activity [4]: 12 to 15% | Kd (DNA topoisomerase 1): 0.381 µM | Activity (Bacteria): inactive | fold change (FC) (MCF7 [5]): 8 | IC50 (HEK293): > 10 µM | IC50 (HCT-116): 4.39 µM | Activity (MCF7 [6]): inactive | Activity [7]: inactive | inhibition [8]: Active

From ChEMBL document CHEMBL4024789, “Neutral Porphyrin Derivative Exerts Anticancer Activity by Targeting Cellular Topoisomerase I (Top1) and Promotes Apoptotic Cell Death without Stabilizing Top1-DNA Cleavage Complexes” (J Med Chem, 2018)
